Data taken from ChEMBL document CHEMBL3877292, “Synthesis and evaluation of novel hybrids β-carboline-4-thiazolidinones as potential antitumor and antiviral agents” (Eur J Med Chem, 2016).
pEC50: −log10 of the molar value.

Tests used:
[1] = Antiproliferative activity against human NCI/ADR-RES cells after 48 hrs by SRB assay; assay type: functional
Outline: (§1)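 Cells grown in RPMI 1640 with 5% FBS, with penicillin/streptomycin in experimental cultures. Exposed in triplicate to 0.25, 2.5, 25 and 250 µg/mL in DMSO/RPMI for 48 h at 37 °C under 5% CO2. Plates were TCA-fixed before (T0) and after treatment, then stained with sulforhodamine B and read at 540 nm. GI50 was obtained by non-linear regression against untreated growth. Doxorubicin served as positive control.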

[2] = Antiproliferative activity against human 786-0 cells after 48 hrs by SRB assay; assay type: functional; conditions: 786-0, 48 h; outline: as §1
[3] = Antiproliferative activity against human HT-29 cells after 48 hrs by SRB assay; assay type: functional; conditions: HT-29, 48 h; outline: as §1
[4] = Antiproliferative activity against human NCI-H460 cells after 48 hrs by SRB assay; assay type: functional; conditions: NCI-H460, 48 h; outline: as §1
[5] = Antiproliferative activity against human MCF7 cells after 48 hrs by SRB assay; assay type: functional; conditions: MCF7, 48 h; outline: as §1
[6] = Antiproliferative activity against human OVCAR3 cells after 48 hrs by SRB assay; assay type: functional; conditions: OVCAR-3, 48 h; outline: as §1
Human alphaherpesvirus 1 = assay: Antiviral activity against Herpes simplex type I KOS; assay type: functional; conditions: Human alphaherpesvirus 1, KOS
[7] = Selectivity index, ratio of CC50 for Herpes simplex type I KOS infected African green monkey Vero cells to EC50 for Herpes simplex virus type 1 KOS; assay type: toxicity, cell-based; conditions: Herpes simplex virus type 1 KOS infected Vero cells, read-out: Ratio CC50/EC50
Outline: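 SI calculated as CC50/EC50. CC50 is the 50% cytotoxic concentration on Vero cells by sulforhodamine B, tested in triplicate from 0.1 to 1000 µg/mL. EC50 is the concentration protecting 50% of cells against HSV-1, with acyclovir as HSV-1 standard and drug-free cells as control.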

[8] = Antiproliferative activity against human U251 cells after 48 hrs by SRB assay; assay type: functional; conditions: U-251, 48 h; outline: as §1
[9] = Cytotoxicity against African green monkey Vero cells after 48 hrs by SRB assay; assay type: toxicity, cell-based; conditions: chlorocebus sabaeus
Outline: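 Vero (ATCC CCL81) cells grown in DMEM with 10% FBS and gentamicin at 37°C, 5% CO2. Cells exposed in triplicate to 1000, 500, 100, 10, 1 and 0.1 µg/mL, with untreated cells as control. Viability read by sulforhodamine B colorimetry. CC50 is the concentration giving 50% cytotoxicity.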

[10] = Antiproliferative activity against human UACC62 cells after 48 hrs by SRB assay; assay type: functional; conditions: UACC-62, 48 h; outline: as §1
[11] = Antiproliferative activity against human PC3 cells after 48 hrs by SRB assay; assay type: functional; conditions: PC-3, 48 h; outline: as §1
[12] = Cell cycle arrest in human 786-0 cells assessed as accumulation at sub-G1 phase at 1.25 uM after 24 hrs by propidium iodide staining-based flow cytometry (Rvb=3.7+/-0.9%); assay type: functional
Outline: (§2)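 786-0 cells seeded at 3×10^4 cells/mL and grown 24 h, then serum-starved 24 h to synchronise. Treated in DMSO/RPMI for 24 h alongside DMSO vehicle and colchicine control. 1×10^5 cells in PBS were stained with propidium iodide for 20 min in the dark at room temperature, then analysed by flow cytometry. Results are mean ± standard error % cells from three experiments in triplicate; ANOVA/Tukey.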

[13] = Cell cycle arrest in human 786-0 cells assessed as accumulation at G2/M phase at 1.25 uM after 24 hrs by propidium iodide staining-based flow cytometry (Rvb=36.5+/-1.1%); assay type: functional; outline: as §2
[14] = Cell cycle arrest in human 786-0 cells assessed as accumulation at G1 phase at 1.25 uM after 24 hrs by propidium iodide staining-based flow cytometry (Rvb=47.1+/-1%); assay type: functional; outline: as §2
[15] = Cell cycle arrest in human 786-0 cells assessed as accumulation at S phase at 1.25 uM after 24 hrs by propidium iodide staining-based flow cytometry (Rvb=12.6+/-0.7%); assay type: functional; outline: as §2

Row | SMILES | GI50 [1] | GI50 [2] | GI50 [3] | GI50 [4] | GI50 [5] | GI50 [6] | pEC50 (Human alphaherpesvirus 1) | selectivity ratio [7] | GI50 [8] | CC50 at 48 h [9] | GI50 [10] | GI50 [11] | Activity [12] | Activity [13] | Activity [14] | Activity [15]
1 | O=C1CS/C(=N\NC(=O)c2cc3c([nH]c4ccccc43)c(-c3cccc([N+](=O)[O-])c3)n2)N1 | 0.62 µM | 16.1 µM | > 100 µM | > 100 µM | 40.1 µM | > 100 µM |  |  |  |  |  |  |  |  |  | 
2 | CCN1C(=O)CS/C1=N\NC(=O)c1cc2c([nH]c3ccccc32)c(-c2ccc(OC)cc2)n1 | 12.2 µM |  | 9.62 µM | 8.56 µM | 6.52 µM | 6.52 µM | 4.58 | 65.2 | 1.95 µM | 1730 µM |  |  |  |  |  | 
3 | O=C(NN1C(=O)CSC1c1ccccc1Cl)c1cc2c([nH]c3ccccc32)c(-c2ccccc2)n1 (stereo not given) | > 100 µM | > 100 µM | > 100 µM | > 100 µM | > 100 µM | > 100 µM |  |  | > 100 µM |  | > 100 µM | > 100 µM |  |  |  | 
4 | CCN1C(=O)CS/C1=N\NC(=O)c1cc2c([nH]c3ccccc32)c(-c2ccccc2Cl)n1 | 0.25 µM |  | 88.9 µM | 4.12 µM | 6.84 µM | 3.97 µM | < 4.00 |  | 0.74 µM | 1400 µM |  |  |  |  |  | 
5 | O=C(NN1C(=O)CSC1c1ccccc1)c1cc2c([nH]c3ccccc32)c(-c2ccccc2)n1 (stereo not given) | 18.4 µM | > 100 µM | > 100 µM | > 100 µM | 19.1 µM | 1.58 µM | 5.67 | 235 | 0.25 µM | 506 µM | 80.4 µM | 7.23 µM |  |  |  | 
6 | O=C(N/N=C1\SCC(=O)N1c1ccccc1)c1cc2c([nH]c3ccccc32)c(-c2ccccc2)n1 | 3.13 µM | 13.6 µM | > 100 µM | 37.2 µM | 28 µM | 17.5 µM | 4.10 | 18.8 | 17.5 µM | 1480 µM |  |  |  |  |  | 
7 | O=C1CS/C(=N\NC(=O)c2cc3c([nH]c4ccccc43)c(-c3ccccc3)n2)N1 | 28.1 µM | 16.3 µM | 19.5 µM | 18.2 µM | 11.4 µM | 9.88 µM | 3.99 | 24.4 | 15.8 µM | 2490 µM |  |  |  |  |  | 
8 | CCN1C(=O)CS/C1=N\NC(=O)c1cc2c([nH]c3ccccc32)c(-c2cccc([N+](=O)[O-])c2)n1 | 3.27 µM | > 100 µM | > 100 µM | > 100 µM | > 100 µM | > 100 µM | 4.06 | 20.7 | > 100 µM | 1790 µM |  |  |  |  |  | 
9 | COc1cc2c(c(OC)c1OC)-c1ccc(OC)c(=O)cc1[C@@H](NC(C)=O)CC2 |  |  |  |  |  |  |  |  |  |  |  |  | 9% | 61.7% | 18.3% | 11%
10 | CCN1C(=O)CS/C1=N\NC(=O)c1cc2c([nH]c3ccccc32)c(-c2ccccc2F)n1 | > 100 µM | > 100 µM | > 100 µM | > 100 µM | > 100 µM | > 100 µM | < 4.00 |  | > 100 µM | 2980 µM |  |  |  |  |  | 
11 | O=C(NN1C(=O)CSC1c1ccccc1)c1cc2c([nH]c3ccccc32)c(-c2cccc([N+](=O)[O-])c2)n1 (stereo not given) | > 100 µM | > 100 µM | > 100 µM | > 100 µM | > 100 µM | 1.25 µM | 5.69 | 534 | > 100 µM | 1080 µM |  |  |  |  |  | 
12 | CCN1C(=O)CS/C1=N\NC(=O)c1cc2c([nH]c3ccccc32)c(-c2ccccc2)n1 | 8.89 µM |  | > 100 µM | > 100 µM | 17.2 µM | > 100 µM |  |  | 0.46 µM |  |  |  |  |  |  | 
13 | COc1ccc(-c2nc(C(=O)N/N=C3/NC(=O)CS3)cc3c2[nH]c2ccccc23)cc1 | > 100 µM | 9.98 µM | 16.5 µM | 7.15 µM | 0.49 µM | 1.12 µM |  |  |  |  |  |  |  |  |  | 
14 | CN(C)c1ccc(-c2nc(C(=O)N/N=C3\SCC(=O)N3c3ccccc3)cc3c2[nH]c2ccccc23)cc1 | 35.4 µM | 3.97 µM | 38.1 µM | 17.9 µM | 15 µM | > 100 µM | 4.30 | 16.4 | 12.5 µM | 817 µM |  |  |  |  |  | 
15 | CN(C)c1ccc(-c2nc(C(=O)NN3C(=O)CSC3c3ccccc3)cc3c2[nH]c2ccccc23)cc1 (stereo not given) | 64.5 µM | > 100 µM | > 100 µM | > 100 µM | > 100 µM | > 100 µM | 6.10 | 592 | 64.5 µM | 467 µM |  |  |  |  |  | 
16 | O=C(N/N=C1\SCC(=O)N1c1ccccc1)c1cc2c([nH]c3ccccc32)c(-c2ccccc2F)n1 | > 100 µM | > 100 µM | > 100 µM | > 100 µM | > 100 µM | > 100 µM | < 4.00 |  | > 100 µM | 339 µM |  |  |  |  |  | 
17 | O=C(NN1C(=O)CSC1c1ccccc1)c1cc2c([nH]c3ccccc32)c(-c2ccccc2F)n1 (stereo not given) | > 100 µM | > 100 µM | > 100 µM | > 100 µM | 63.1 µM | 0.73 µM | 4.52 | 21 | 84.1 µM | 637 µM |  |  |  |  |  | 
18 | O=C(N/N=C1\SCC(=O)N1c1ccccc1)c1cc2c([nH]c3ccccc32)c(-c2cccc([N+](=O)[O-])c2)n1 | 0.19 µM | 1.53 µM | 2.28 µM | 3.91 µM | 2.36 µM | 0.83 µM | 4.76 | 67.8 | 1.59 µM | 1170 µM |  |  |  |  |  | 
19 | O=C1CS/C(=N\NC(=O)c2cc3c([nH]c4ccccc43)c(-c3ccccc3F)n2)N1 | 66.4 µM | 20.3 µM | 32.4 µM | 21.1 µM | 11.9 µM | 12.3 µM | 4.71 | 54.9 | 9.57 µM | 1070 µM |  |  |  |  |  | 
20 | CCN1C(=O)CS/C1=N\NC(=O)c1cc2c([nH]c3ccccc32)c(-c2ccc(N(C)C)cc2)n1 | 2.6 µM | 6.61 µM | 65.7 µM | 59 µM | 54.9 µM | 2.42 µM | 5.17 | 243 | 63.3 µM | 1650 µM |  |  |  |  |  | 
21 | O=C1CS/C(=N\NC(=O)c2cc3c([nH]c4ccccc43)c(-c3ccccc3Cl)n2)N1 | > 100 µM | 6.1 µM | 10.8 µM | 3.85 µM | 1.42 µM | 0.01 µM | < 4.00 |  |  | 766 µM |  |  |  |  |  | 
22 | O=C(NN1C(=O)CSC1c1cccs1)c1cc2c([nH]c3ccccc32)c(-c2ccccc2)n1 (stereo not given) | > 100 µM | > 100 µM | > 100 µM | > 100 µM | > 100 µM | > 100 µM |  |  | > 100 µM |  | > 100 µM | > 100 µM |  |  |  | 
